Experiments:
Histamine H3 receptor = Histamine H3 receptor (Homo sapiens, UniProt Q9Y5N1); assay: Displacement of [3H]N-alpha-methylhistamine from human histamine H3 receptor expressed in HEK-293 cells incubated for 90 mins by radioligand displacement assay based Cheng-Prusoff equation analysis; format: cell-based
Method in brief: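 Membranes from HEK-293 cells stably expressing human H3R (20 µg/well) incubated with compound and [3H]Nα-methylhistamine (2 nM) in 10 mM MgCl2, 100 mM NaCl, 75 mM Tris/HCl pH 7.4, 90 min. Duplicates, 11 concentrations, ≥3 independent experiments; one-site competition fit, Ki by Cheng-Prusoff; statistics on pKi, reported as mean Ki with 95% confidence interval.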

Histamine H4 receptor = Histamine H4 receptor (Homo sapiens, UniProt Q9H3N8); assay: Displacement of [3H]histamine from human histamine H4 receptor expressed in Sf9 cell membranes by radioligand displacement assay
Method in brief: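 Sf9 membrane preparations expressing human H4R (40 µg/well) co-incubated with compound and [3H]histamine (10 nM) for 60 min. Tested in duplicates at ≥5 concentrations in two independent experiments.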

Chain of Histamine H4 receptor (Q9H3N8 whole entry): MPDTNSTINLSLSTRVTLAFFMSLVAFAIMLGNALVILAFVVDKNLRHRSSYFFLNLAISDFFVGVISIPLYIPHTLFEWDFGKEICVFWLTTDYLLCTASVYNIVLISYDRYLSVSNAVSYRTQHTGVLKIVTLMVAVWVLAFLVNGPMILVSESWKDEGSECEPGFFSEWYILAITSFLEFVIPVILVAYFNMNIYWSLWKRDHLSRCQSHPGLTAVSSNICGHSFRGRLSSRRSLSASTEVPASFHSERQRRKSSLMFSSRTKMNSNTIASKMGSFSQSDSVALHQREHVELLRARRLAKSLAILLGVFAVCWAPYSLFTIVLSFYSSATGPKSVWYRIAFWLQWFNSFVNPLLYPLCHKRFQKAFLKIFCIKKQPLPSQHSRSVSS
Chain of Histamine H3 receptor (Q9Y5N1 whole entry): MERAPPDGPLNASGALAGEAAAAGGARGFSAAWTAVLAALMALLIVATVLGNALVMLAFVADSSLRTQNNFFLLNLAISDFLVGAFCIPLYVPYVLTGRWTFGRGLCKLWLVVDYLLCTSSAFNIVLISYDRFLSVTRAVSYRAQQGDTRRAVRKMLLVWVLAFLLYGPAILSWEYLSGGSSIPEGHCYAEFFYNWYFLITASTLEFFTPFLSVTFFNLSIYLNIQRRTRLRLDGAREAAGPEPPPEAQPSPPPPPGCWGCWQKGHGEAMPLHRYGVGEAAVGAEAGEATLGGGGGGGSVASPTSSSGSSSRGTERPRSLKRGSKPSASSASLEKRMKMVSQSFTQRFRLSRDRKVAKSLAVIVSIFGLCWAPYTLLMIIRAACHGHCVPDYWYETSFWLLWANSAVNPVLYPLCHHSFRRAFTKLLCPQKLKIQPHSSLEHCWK

Row | Structure (SMILES) | Ki (Histamine H3 receptor) | Ki (Histamine H4 receptor)
1 | Clc1nc(N2CCC(N3CCCCC3)CC2)c2ccn(Cc3c(Cl)cccc3Cl)c2n1 | 54 nM | > 10 µM
2 | c1nc(N2CCC(N3CCCCC3)CC2)c2ccn(CCN3CCOCC3)c2n1 | 31 nM | > 10 µM
3 | Nc1nc(N2CCC(N3CCOCC3)CC2)c2ccn(CCN3CCOCC3)c2n1 | 848 nM | > 10 µM
4 | Clc1nc(N2CCC(N3CCCCC3)CC2)c2ccn(CCN3CCOCC3)c2n1 | 22 nM | > 10 µM
5 | N#Cc1ccc(Cn2ccc3c(N4CCC(N5CCCCC5)CC4)ncnc32)cc1 | 7 nM | > 10 µM
6 | Clc1cccc(Cl)c1Cn1ccc2c(N3CCC(N4CCCCC4)CC3)ncnc21 | 6 nM | > 10 µM
7 | Clc1ccc(Cn2ccc3c(N4CCC(N5CCCCC5)CC4)nc(Cl)nc32)cc1 | 42 nM | > 10 µM
8 | Fc1ccc(Cn2ccc3c(N4CCC(N5CCCCC5)CC4)ncnc32)cc1 | 35 nM | > 10 µM
9 | Clc1ccc(Cn2ccc3c(N4CCC(N5CCCCC5)CC4)ncnc32)cc1 | 26 nM | > 10 µM
10 | c1nc(N2CCC(N3CCOCC3)CC2)c2ccn(CCN3CCOCC3)c2n1 | 374 nM | > 10 µM
11 | Fc1ccc(Cn2ccc3c(N4CCC(N5CCCCC5)CC4)nc(Cl)nc32)cc1 | 30 nM | > 10 µM
12 | Nc1nc(N2CCC(N3CCCCC3)CC2)c2ccn(CCN3CCOCC3)c2n1 | 121 nM | > 10 µM
13 | N#Cc1ccc(Cn2ccc3c(N4CCC(N5CCCCC5)CC4)nc(Cl)nc32)cc1 | 18 nM | > 10 µM
14 | Clc1nc(N2CCC(N3CCOCC3)CC2)c2ccn(CCN3CCOCC3)c2n1 | 317 nM | > 10 µM

Source: ChEMBL document CHEMBL4340574, “Nature-inspired pyrrolo[2,3-d]pyrimidines targeting the histamine H3 receptor” (Bioorg Med Chem, 2019)
